Measured values taken from paper PMC7445463 (Diabetologia, 2020).
Blank lines part the entries; values can stand above or below the compound they belong to.

Key:
[1] = system: Primary human retinal microvascular endothelial cells (ACBRI-181); assay: DMOG chemical hypoxia model; type: cell-based; conditions: DHA 50μM, AICAR 0.5mM; DMOG 400 μM 24h
Outline: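 Primary human retinal microvascular endothelial cells (passage 6–8) grown in endothelial growth medium with 10% FBS. At 70% confluence, exposed 24 h to DMOG 400 μM with or without AICAR 0.5 mM or DHA 50 μM. HIF-1α, HIF-2α, VEGF, ZO-1 and vimentin assessed by immunofluorescence, plus a cell migration assay. AMPK activity by western blot.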

Arrb2+/+ beta cells = assay: F-actin depolymerisation, phalloidin staining; type: cell-based, mouse; conditions: 1μmol/l
Outline: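 F-actin depolymerisation assessed by Alexa Fluor 488-conjugated phalloidin staining. FAK phosphorylation assessed by immunofluorescence.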

C2C12 murine myotubes = assay: ATPγS glucose uptake; type: cell-based; conditions: 100 μM
adiponectin receptor = assay: HFD-fed DBA/2J mice with AdipoRon, 9 weeks; type: in vivo, mouse; conditions: HFD supplemented with AdipoRon
[2] = i.v. beta-hydroxybutyrate infusion crossover study, T2D; type: in vivo, human
CREDENCE trial = type: in vivo, human
[3] = system: patients with type 2 diabetes and CKD; assay: CREDENCE acute eGFR decline; type: in vivo, human; conditions: week 3
[4] = 6 weeks
Notch pathway = assay: PHA-activated co-cultures of obASCs and MNCs; type: cell-based, human; conditions: PHA-activated obASC/MNC co-cultures
Outline: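 Human obese adipose-derived stem cells were co-cultured with mononuclear cells under phytohemagglutinin A activation, with or without the Notch inhibitor DAPT. Separately, the stem cells were transfected or not with Dner-targeting siRNA. Cytokine secretion into the medium was measured by ELISA, and expression by RT-qPCR.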

rats with CHF = type: in vivo, rat; conditions: 30 mg/kg PO
[5] = system: isolated diabetic mouse hearts; assay: Langendorff-perfused db/db hearts, stable isotope analysis
[6] = Empagliflozin 4-week crossover study, cardiac PET/CT; type: in vivo, human
[7] = 24-week empagliflozin appetite trial in overweight/obesity and T2D; type: in vivo, human
[8] = system: patients with T2D and CV disease; assay: EMPA-REG OUTCOME post hoc analyses; parameters: species or system human; conditions: in vivo
[9] = ACCORD trial, cardiovascular autonomic neuropathy; type: in vivo, human; conditions: 95%CI 0.78 - 1.07
[10] = iv bolus of purified MGO in mice, immune cell numbers; type: in vivo, mouse
[11] = system: human retinal endothelial cells (hRECs); assay: MGO exposure of human retinal endothelial cells; type: cell-based; conditions: 500μM, 72h
Rev-erbα = Rev-erbα agonist and antagonist in beta cells and human islets; type: cell-based; conditions: INS-1E cells and human islets
Outline: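 Cells used were rat INS-1E, human EndoC-βH1 and human islets. Rev-erbα was modulated with agonist, antagonist or siRNA knock-down. Stress was glucotoxicity (INS-1E, EndoC-βH1) or cytokines (INS-1E, human islets). Glucose-induced insulin secretion was read by HTRF, apoptosis as cleaved caspase-3, and Rev-erbα protein by western blot.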

neprilysin [12] = biological target: neprilysin (Mus musculus, UniProt Q61391); assay: Exogenous glucagon after sacubitril in mice; type: in vivo; conditions: 0.7 nmol/g; glucagon 96 ng/g; n=10
[13] = Intrajejunal metformin with or without bile exclusion or TCA, T2DM; type: in vivo, human; conditions: metformin with TCA 4 g supplementation; endogenous bile included
[14] = system: differentiated adipocytes (wild type); assay: Adipocyte glucose uptake after dexamethasone; type: cell-based, human; conditions: 0.3 μM/24 h; WT cultures; n=6
[15] = db/db mice, empagliflozin alone or with linagliptin, 8 weeks; type: in vivo, mouse; conditions: 10 mg/kg (of each)
Outline: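 Male 8-week-old db/db mice (BKS.Cg-Dock7m+/+Leprdb/J) received vehicle, SGLT2 inhibitor 10 mg/kg, or SGLT2 inhibitor plus DPP4 inhibitor (10 mg/kg each) for 8 weeks. Heterozygous db/+ mice served as non-diabetic controls. Plasma glucose, fructosamine, glycated albumin and urinary albumin-to-creatinine ratio were measured at weeks 0 and 8.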

[16] = system: patients with type 2 diabetes; assay: Network meta-analysis of antidiabetic medications on blood pressure; parameters: species or system human
[17] = Brain insulin sensitivity by fMRI with intranasal insulin, prediabetes; type: in vivo, human; conditions: 25 mg qd, 8 weeks
[18] = HFD-induced obese mice, empagliflozin 8 weeks; type: in vivo, mouse; parameters: AUC glucose / AUC insulin: unit not given beside the values
[19] = Empagliflozin 24 weeks in T2DM and HFpEF; type: in vivo, human; conditions: after 24 weeks; baseline 126
CAROLINA trial = type: in vivo, human; conditions: 5 mg; regardless of age group
Piezo1 [20] = biological target: Piezo1 (Mus musculus, UniProt E2JF22); assay: In situ pancreas perfusion, insulin secretion
Sequence of Piezo1 (Mus musculus, UniProt E2JF22) (E2JF22 whole entry, the tested form may be a part): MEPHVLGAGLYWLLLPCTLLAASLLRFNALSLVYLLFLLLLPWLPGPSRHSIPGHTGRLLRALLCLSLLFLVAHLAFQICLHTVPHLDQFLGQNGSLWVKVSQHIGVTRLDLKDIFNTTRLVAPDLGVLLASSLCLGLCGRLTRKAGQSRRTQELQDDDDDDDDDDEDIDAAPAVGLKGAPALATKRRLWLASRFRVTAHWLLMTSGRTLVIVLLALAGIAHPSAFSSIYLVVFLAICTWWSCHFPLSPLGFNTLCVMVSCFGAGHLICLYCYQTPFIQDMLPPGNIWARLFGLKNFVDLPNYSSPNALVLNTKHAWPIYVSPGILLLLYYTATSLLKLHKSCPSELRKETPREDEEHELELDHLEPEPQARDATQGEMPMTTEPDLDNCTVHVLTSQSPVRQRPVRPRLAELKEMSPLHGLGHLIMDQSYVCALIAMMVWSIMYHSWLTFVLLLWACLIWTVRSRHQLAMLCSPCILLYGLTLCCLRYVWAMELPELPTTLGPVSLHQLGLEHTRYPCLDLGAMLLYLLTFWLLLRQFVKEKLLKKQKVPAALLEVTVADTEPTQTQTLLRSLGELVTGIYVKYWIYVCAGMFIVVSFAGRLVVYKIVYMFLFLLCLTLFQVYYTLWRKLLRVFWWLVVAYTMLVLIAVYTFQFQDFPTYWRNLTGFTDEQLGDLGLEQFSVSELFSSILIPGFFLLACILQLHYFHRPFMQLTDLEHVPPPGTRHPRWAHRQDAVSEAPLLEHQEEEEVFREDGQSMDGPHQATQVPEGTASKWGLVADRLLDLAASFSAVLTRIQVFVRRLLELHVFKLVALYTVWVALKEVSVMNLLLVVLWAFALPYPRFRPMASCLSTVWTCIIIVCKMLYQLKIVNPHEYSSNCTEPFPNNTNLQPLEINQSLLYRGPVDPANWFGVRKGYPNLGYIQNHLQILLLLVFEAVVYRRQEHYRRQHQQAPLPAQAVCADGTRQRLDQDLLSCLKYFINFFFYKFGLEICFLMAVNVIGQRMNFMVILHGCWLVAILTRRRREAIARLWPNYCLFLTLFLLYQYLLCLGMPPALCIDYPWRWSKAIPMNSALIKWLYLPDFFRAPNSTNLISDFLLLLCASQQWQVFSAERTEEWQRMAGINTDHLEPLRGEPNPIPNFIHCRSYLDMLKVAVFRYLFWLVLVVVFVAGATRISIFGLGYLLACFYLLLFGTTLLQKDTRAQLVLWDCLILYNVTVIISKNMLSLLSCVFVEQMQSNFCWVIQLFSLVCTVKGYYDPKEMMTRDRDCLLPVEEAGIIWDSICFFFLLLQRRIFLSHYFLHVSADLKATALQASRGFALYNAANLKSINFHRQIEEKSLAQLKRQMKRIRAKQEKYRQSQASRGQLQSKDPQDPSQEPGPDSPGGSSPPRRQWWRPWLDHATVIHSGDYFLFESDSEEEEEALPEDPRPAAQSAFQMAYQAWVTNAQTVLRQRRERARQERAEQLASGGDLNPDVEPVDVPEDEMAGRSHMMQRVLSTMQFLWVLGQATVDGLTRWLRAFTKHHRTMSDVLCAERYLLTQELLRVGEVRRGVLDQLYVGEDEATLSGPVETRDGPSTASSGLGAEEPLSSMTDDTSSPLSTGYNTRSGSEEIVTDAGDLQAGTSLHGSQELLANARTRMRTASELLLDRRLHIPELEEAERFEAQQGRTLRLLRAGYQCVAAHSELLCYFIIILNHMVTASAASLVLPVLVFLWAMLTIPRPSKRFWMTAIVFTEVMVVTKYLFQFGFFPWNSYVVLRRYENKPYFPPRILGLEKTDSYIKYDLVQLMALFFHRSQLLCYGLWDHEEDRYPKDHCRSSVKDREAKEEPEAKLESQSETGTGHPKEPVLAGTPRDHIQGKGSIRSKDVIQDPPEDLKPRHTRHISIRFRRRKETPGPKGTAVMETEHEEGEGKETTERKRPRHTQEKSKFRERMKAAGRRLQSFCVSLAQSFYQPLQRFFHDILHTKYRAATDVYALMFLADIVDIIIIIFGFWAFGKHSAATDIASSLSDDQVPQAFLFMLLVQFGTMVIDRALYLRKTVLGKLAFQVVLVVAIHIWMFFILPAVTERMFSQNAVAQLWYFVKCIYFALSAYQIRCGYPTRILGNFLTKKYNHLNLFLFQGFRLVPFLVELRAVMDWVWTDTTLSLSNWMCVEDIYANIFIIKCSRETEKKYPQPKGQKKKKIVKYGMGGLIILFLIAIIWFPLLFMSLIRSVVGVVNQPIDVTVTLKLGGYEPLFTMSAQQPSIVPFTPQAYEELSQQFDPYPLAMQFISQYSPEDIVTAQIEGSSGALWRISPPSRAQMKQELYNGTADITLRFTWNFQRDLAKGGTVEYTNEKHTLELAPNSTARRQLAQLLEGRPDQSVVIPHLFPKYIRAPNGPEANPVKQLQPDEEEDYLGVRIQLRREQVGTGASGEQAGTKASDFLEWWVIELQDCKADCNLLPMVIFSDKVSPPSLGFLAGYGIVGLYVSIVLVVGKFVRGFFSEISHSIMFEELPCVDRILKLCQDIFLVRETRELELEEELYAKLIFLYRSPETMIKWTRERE
Outline: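 Mice were β-cell-specific Piezo1 knockouts (RIP-Cre+Piezo1f/f). Insulin secretion was measured by in situ pancreas perfusion.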

Piezo1 [21] = biological target: Piezo1 (Homo sapiens, UniProt Q92508); assay: Ca2+ imaging in human β-cells; type: cell-based
Sequence of Piezo1 (Homo sapiens, UniProt Q92508) (Q92508 whole entry): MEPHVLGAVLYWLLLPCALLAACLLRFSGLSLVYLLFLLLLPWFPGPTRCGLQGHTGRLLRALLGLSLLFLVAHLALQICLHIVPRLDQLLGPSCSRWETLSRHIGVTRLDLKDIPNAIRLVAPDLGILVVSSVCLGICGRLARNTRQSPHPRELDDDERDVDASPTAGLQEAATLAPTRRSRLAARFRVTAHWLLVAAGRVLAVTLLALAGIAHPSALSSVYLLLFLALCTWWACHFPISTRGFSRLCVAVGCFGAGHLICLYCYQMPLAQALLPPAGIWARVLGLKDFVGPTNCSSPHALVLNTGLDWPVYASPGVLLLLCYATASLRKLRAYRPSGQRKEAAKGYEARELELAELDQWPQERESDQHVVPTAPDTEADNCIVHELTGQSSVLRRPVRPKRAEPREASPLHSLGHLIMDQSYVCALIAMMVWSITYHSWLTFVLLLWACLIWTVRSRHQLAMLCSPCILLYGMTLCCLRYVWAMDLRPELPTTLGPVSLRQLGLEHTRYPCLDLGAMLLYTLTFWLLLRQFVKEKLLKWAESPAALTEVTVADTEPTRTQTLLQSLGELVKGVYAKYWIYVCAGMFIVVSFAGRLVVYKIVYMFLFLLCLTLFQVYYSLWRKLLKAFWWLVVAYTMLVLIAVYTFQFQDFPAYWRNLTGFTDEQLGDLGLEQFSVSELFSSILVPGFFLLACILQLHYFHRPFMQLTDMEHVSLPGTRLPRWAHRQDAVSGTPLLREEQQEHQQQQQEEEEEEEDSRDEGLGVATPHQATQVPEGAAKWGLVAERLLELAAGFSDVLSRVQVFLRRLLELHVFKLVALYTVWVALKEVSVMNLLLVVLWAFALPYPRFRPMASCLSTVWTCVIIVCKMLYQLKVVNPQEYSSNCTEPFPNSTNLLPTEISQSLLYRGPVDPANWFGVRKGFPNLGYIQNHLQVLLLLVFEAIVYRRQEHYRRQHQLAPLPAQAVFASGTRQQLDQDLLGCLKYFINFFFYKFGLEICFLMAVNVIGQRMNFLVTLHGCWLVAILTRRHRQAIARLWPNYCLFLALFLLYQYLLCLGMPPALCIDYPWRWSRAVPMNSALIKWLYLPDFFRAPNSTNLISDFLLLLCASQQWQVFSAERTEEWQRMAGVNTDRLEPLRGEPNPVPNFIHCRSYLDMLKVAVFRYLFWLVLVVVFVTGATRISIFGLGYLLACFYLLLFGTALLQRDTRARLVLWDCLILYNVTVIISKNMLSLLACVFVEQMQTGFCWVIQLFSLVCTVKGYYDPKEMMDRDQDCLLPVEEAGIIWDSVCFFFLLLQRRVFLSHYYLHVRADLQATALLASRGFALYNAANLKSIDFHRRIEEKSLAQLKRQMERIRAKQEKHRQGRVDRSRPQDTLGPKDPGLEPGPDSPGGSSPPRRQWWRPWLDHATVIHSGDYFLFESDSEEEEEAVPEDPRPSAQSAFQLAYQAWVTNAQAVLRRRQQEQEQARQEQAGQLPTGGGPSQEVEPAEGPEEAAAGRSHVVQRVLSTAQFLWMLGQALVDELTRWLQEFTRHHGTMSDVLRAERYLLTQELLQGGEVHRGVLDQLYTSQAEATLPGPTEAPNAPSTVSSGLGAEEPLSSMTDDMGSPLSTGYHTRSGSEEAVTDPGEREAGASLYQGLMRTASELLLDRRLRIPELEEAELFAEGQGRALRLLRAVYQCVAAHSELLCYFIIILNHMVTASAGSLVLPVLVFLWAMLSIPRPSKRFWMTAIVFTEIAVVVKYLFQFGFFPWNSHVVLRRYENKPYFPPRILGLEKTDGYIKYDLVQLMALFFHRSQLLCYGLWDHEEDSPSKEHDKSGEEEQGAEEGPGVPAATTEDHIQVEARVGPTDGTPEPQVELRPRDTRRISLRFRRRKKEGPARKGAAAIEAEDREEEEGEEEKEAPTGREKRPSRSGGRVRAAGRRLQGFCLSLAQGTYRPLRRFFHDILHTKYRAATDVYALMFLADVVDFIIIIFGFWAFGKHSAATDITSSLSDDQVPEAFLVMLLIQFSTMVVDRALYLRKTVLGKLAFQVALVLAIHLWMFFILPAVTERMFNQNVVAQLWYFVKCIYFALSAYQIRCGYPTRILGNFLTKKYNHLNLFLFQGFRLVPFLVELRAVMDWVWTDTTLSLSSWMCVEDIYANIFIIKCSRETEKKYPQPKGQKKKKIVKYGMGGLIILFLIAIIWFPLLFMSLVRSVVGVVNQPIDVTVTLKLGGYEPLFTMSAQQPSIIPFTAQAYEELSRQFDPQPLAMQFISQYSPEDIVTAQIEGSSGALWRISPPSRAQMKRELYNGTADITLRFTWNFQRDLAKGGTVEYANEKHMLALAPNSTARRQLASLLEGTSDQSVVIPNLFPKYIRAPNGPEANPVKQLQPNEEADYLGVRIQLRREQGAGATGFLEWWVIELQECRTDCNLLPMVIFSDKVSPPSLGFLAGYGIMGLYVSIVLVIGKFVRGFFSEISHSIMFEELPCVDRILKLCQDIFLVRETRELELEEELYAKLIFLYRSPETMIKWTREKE
Outline: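 Human β-cells loaded for Ca2+ imaging. Amplitude of glucose-induced [Ca2+]i oscillations recorded with and without a Piezo1-inhibiting test compound.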

[22] = 1.5 mg once weekly; 95% CI 0.79, 0.99; cited from earlier work
[23] = 4-week treatment of DIO mice, body weight loss; type: in vivo, mouse; conditions: s.c., 4 weeks, human equivalent doses
[24] = EVOLVE study, insulin detemir in pregnancy; type: in vivo, human; conditions: 727 vs 730 women
Outline: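 […] in women with pre-existing diabetes comparing the test basal insulin with another basal insulin. The primary endpoint was the number of women completing ≥22 weeks of gestation without major congenital malformations, perinatal death or neonatal death. It was analysed as crude and adjusted risk difference between treatment groups.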

neprilysin [25] = biological target: neprilysin (Homo sapiens, UniProt P08473); assay: Mixed meal after single dose sacubitril/valsartan, healthy males; type: in vivo; conditions: 194 mg sacubitril / 206 mg valsartan single dose
[26] = seven- and ninety-day treatment

Compound: NC(=O)c1ncn([C@@H]2O[C@H](COP(=O)(O)O)[C@@H](O)[C@H]2O)c1N [AICAR, 5-aminoimidazole-4-carboxamide ribonucleotide]
DMOG-induced abnormalities (HIF, VEGF, ZO-1, vimentin, migration) [1]: fully prevented

Compound: O=C1NC(=O)/C(=C/c2ccc3c(c2)OC(F)(F)O3)S1 [AS604850]
reduction of F-actin depolymerisation by GIP stimulation (Arrb2+/+ beta cells): ~ 30%

Compound: Nc1ncnc2c1ncn2[C@@H]1O[C@H](CO[P@](=O)(O)O[P@](=O)(O)O[P@@](=O)(O)S)[C@@H](O)[C@H]1O [ATPγS]
glucose uptake (C2C12 murine myotubes): increased glucose uptake

Compound: O=C(COc1ccc(C(=O)c2ccccc2)cc1)NC1CCN(Cc2ccccc2)CC1 [AdipoRon]
HFD-induced weight gain (adiponectin receptor): reduced

beta-hydroxybutyrate levels during infusion ([2]; placebo 0.1 ± 0.6): 2.4 ± 0.6 mM
Compound: CC(O)CC(=O)O (stereo not drawn) [Beta-hydroxybutyrate, beta-hydroxybutyrate]
increase in heart rate vs placebo ([2]; n=17): 13.7 ± 1.2 bpm

Compound: Cc1ccc([C@@H]2O[C@H](CO)[C@@H](O)[C@H](O)[C@H]2O)cc1Cc1ccc(-c2ccc(F)cc2)s1 [CANA, canagliflozin]
HHF alone HR vs placebo (CREDENCE trial; 95% CI 0.47-0.80): 0.61
HHF/CV death HR vs placebo (CREDENCE trial; 95% CI 0.57, 0.83, median 2.6 years): 0.69
reduction of risk of HHF/CV death (CREDENCE trial; overall population): 31%
participants with >30% decline [3]: 4%

Compound: CCOc1ccc(Cc2cc([C@@H]3O[C@H](CO)[C@@H](O)[C@H](O)[C@H]3O)ccc2Cl)cc1 [DAPA, dapagliflozin]
hepatic uptake of fatty acids vs placebo ([4]; 10 mg/day): increased
plasma NT-proBNP levels [4]: unaffected

Compound: C[C@H](NC(=O)Cc1cc(F)cc(F)c1)C(=O)N[C@H](C(=O)OC(C)(C)C)c1ccccc1 [DAPT]
IL-17A secretion (Notch pathway): significantly inhibited

Compound: CC/C=C\C/C=C\C/C=C\C/C=C\C/C=C\C/C=C\CCC(=O)O [DHA, docosahexaenoic acid]
DMOG-induced abnormalities (HIF, VEGF, ZO-1, vimentin, migration) [1]: fully prevented

Compound: OC[C@H]1O[C@@H](c2ccc(Cl)c(Cc3ccc(O[C@H]4CCOC4)cc3)c2)[C@H](O)[C@@H](O)[C@@H]1O [EMPA, empagliflozin]
myocardial perfusion (rats with CHF; long-term (90 days)): increased
exercise capacity (rats with CHF; long-term (90 days), p=0.06): increased
LV EDP (rats with CHF; [26]): reductions
LV ESP (rats with CHF; [26]): increases
13C labeling of lactate ([5]; 1 μM, 35 min, 13C glucose perfusion, vehicle 58 ± 2): 50 ± 3%
glucose-6-phosphate content ([5]; 1 μM, 35 min, vehicle 5.2 ± 0.8): 3.3 ± 0.4 AU
13C labeling of α-KG ([5]; 13C palmitate perfusion, vehicle 79 ± 1): 86 ± 1%
myocardial glucose uptake (MGU) ([6]; 18F-FDG PET, placebo 1.4±0.6): 0.6±0.6 μmol/100g/min
48-hour mean blood glucose ([6]; four weeks, placebo 9.4 ± 2.2): 8.0 ± 0.9
reduction of postabsorptive myocardial glucose uptake ([6]; in vivo): 57%
circulating FFA ([6]; placebo 0.8±3): 1.0 ± 0.4 mmol/L
FFA esterification rate ([6]; placebo 1.1±0.6): 1.3±0.7 μmol/100g/min
myocardial FFA oxidation rate ([6]; placebo 8.0±3.1): 7.2±3.1 μmol/100g/min
total FFA uptake rate ([6]; placebo 9.1±3.2): 8.4±3.6 μmol/100g/min
myocardial oxygen consumption ([6]; placebo 9.77 ± 1.34): 8.97 ± 1.11 ml/100g/min
myocardial external energy efficiency ([6]; placebo 27.7±4.5): 29.5±7.3%
3-hydroxybutyrate ([6]; placebo 65 ± 8): 130 ± 17 µmol/L
24-hour mean arterial pressure ([6]; placebo 92±8): 88±5 mmHg
circulating PYY vs placebo ([7]; 12-weeks, 3-hour mixed meal tolerance test, P = 0.003): elevated
circulating GLP-1 vs placebo (GEE) ([7]; overall across follow-up, P = 0.016): higher
patients with insulin dose reduction >10% [8]: 14.0%

Compound: CC(C)OC(=O)C(C)(C)Oc1ccc(C(=O)c2ccc(Cl)cc2)cc1 [Fenofibrate]
CAN outcome OR [9]: 0.91

Compound: CC(=O)C=O [MGO, methylglyoxal]
increase of circulating neutrophils vs PBS ([10]; 25μg iv bolus, after 10 min): 7 fold
increase of hepatic neutrophils ([10]; 10 min post injection): 9 fold
decrease of CD11b expression in the aorta ([10]; after 10 min): 19.9 fold
macrophage numbers in the liver ([10]; after 72h, control 24.2±6.8): 35.7±6.5 macrophages per microscopic view
impairment of tube formation capacity [11]: ~ 70%
impairment of cell migration ([11]; transwell assay): ~ 30%

Compound: CCOC(=O)N1CCC(CN(Cc2ccc(Cl)cc2)Cc2ccc([N+](=O)[O-])s2)C1 (stereo not drawn) [SR9009]
decrease of glucose-stimulated insulin secretion (Rev-erbα): 70%

increase of exogenous glucagon levels (iAUC0-60 min) (neprilysin [12]): 1.9 fold
Compound: CCOC(=O)[C@H](C)C[C@@H](Cc1ccc(-c2ccccc2)cc1)NC(=O)CCC(=O)O [Sacubitril, sacubitril]

Compound: C[C@H](CCC(=O)NCCS(=O)(=O)O)[C@H]1CC[C@H]2[C@@H]3[C@H](O)C[C@@H]4C[C@H](O)CC[C@]4(C)[C@H]3C[C@H](O)[C@]12C [TCA, taurocholic acid]
plasma glucose iAUC 0-180 min [13]: 568 ± 38 mmol·min/L

Compound: C[C@@H]1C[C@H]2[C@@H]3CCC4=CC(=O)C=C[C@]4(C)[C@@]3(F)[C@@H](O)C[C@]2(C)[C@@]1(O)C(=O)CO [dexamethasone]
reduction of basal and insulin-stimulated glucose uptake [14]: ~ 50%

Compound: OC[C@H]1O[C@@H](c2ccc(Cl)c(Cc3ccc(O[C@H]4CCOC4)cc3)c2)[C@H](O)[C@@H](O)[C@@H]1O [empagliflozin]
plasma glucose, fructosamine, glycated albumin and UACR [15]: decreased
systolic blood pressure, empagliflozin vs dapagliflozin ([16]; CI -2.35 to -0.12): -1.24 mmHg
diastolic blood pressure, mean difference versus placebo ([16]; network meta-analysis): -1.73 mmHg
hypothalamic blood flow response to intranasal insulin [17]: significant insulin-induced decrease
body weight ([18]; 10mg/kg, 8 weeks, HFD 49.5 ± 2.8): 41.2 ± 1.5 g
fat mass ([18]; HFD 17.6 ± 3.4): 10.7 ± 2.6 g
AUC insulin ([18]; HFD 9617± 242): 6263 ± 337
AUC glucose ([18]; HFD 38739± 1750): 27714 ± 1052
left ventricular mass index (LVMI) [19]: 111,1 g/m2

Compound: CC#CCn1c(N2CCC[C@@H](N)C2)nc2c1c(=O)n(Cc1nc(C)c3ccccc3n1)c(=O)n2C [linagliptin]
hypoglycaemia rates vs glimepiride (CAROLINA trial): significantly lower

increase of insulin secretion (Piezo1 [20]; glucose alone almost 3-fold): ~ 7 fold
Compound: Clc1cccc(Cl)c1CSc1nnc(-c2cnccn2)s1 [yoda1]

Compound: GsMTx4
reduction of amplitude of glucose-induced [Ca2+]i oscillations (Piezo1 [21]): ~ 80%
reduction of insulin release (Piezo1 [20]): > 30%

Compound: dulaglutide
MACE-3 hazard ratio vs placebo [22]: 0.88
body weight loss vs vehicle [23]: -2.5%

Compound: insulin detemir [IDet]
risk of major congenital malformations, perinatal or neonatal deaths vs other basal insulin [24]: not associated with excess risk

increase of postprandial glucagon levels (iAUC0-240 min) (neprilysin [25]): 2.7 fold
Compound: sacubitril / valsartan [sacubitril/valsartan]
